KCNK3 inh: human KCNK3 channel inhibitors, primary screen, CHO cells, FluxOR thallium flux, B-score | FluxOR fluorescence; active compounds read low | AID 602410, 2012 | hit rate 0.84% among 340,000 | B-score at 10 µM;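 active = B-score under library mean minus 4 SD, starting fluorescence ratio at most library mean plus 5 SD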;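 also: more negative B-score means stronger inhibition of thallium flux through KCNK3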
Target sequence (O14649 whole entry, looked up): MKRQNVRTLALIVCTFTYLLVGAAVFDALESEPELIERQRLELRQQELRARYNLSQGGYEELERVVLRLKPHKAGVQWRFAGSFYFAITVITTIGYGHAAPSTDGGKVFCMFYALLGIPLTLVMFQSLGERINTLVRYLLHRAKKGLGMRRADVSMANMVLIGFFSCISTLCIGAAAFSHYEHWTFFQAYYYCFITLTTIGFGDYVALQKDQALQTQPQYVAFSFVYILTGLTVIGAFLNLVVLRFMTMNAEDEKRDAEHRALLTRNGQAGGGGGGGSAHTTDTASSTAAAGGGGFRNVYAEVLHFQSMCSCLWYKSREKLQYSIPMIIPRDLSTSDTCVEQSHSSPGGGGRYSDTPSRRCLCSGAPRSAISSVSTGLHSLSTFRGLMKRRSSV
KCNQ1 pot: potentiators or activators of KCNQ1 channel, primary screen, cell-based, thallium flux, high-throughput. hit rate 0.35% among 310,000. CHO-K1 KCNQ1, thallium flux FluxOR fluorescence; active compounds read high. B-score at 10 µM. Potassium voltage-gated channel subfamily KQT member 1 (Homo sapiens), P51787;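 active = fluorescence ratio B-score, a plate-corrected score, at least three library SD, with initial intensity B-score within 5 SD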
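Assay system: stable KCNQ1 CHO-K1 line; medium: assay buffer, equal DMSO in all wells; timing: 90 min dye loading and 20 min compound exposure, both at room temperature; technique: kinetic FluxOR thallium fluorescence, 10-s 1-Hz baseline, 110-s post-stimulus read; read-out basis: B score of baseline-normalized fluorescence ratio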
KCNK9 inh: KCNK9 potassium channel inhibitors, primary screen, HEK293 cells, thallium flux | Potassium channel subfamily K member 9 (Homo sapiens), Q9NPC2 | FluxOR thallium flux fluorescence; active compounds read low | B-score at 10 µM | hit rate 1.2% among 310,000 | AID 488922, 2010;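 active = ratio B-score over 3 SD below the library mean, with starting fluorescence within 5 SD of its mean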;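 also: negative B-score means less thallium flux so channel inhibition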
KCNQ1 block: inhibitors of human KCNQ1 channel, primary screen, cell-based, thallium flux, high-throughput; Potassium voltage-gated channel subfamily KQT member 1 (Homo sapiens), P51787; hit rate 1.3% among 310,000; CHO-K1 KCNQ1, FluxOR thallium flux fluorescence; active compounds read high; B-score at 10 µM;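 active = compounds whose thallium flux B-score, printed positive for inhibition, exceeds three library SD while starting fluorescence stays within three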;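 also: channel opened by potassium depolarization with thallium stimulus after 20 min compound exposure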
hERG rescue: hERG rescue from dofetilide block, primary screen, cell-based, CHO-hERG, FluxOR thallium flux, dofetilide IC70. dofetilide IC70 present. activation (rescue from dofetilide block), less the hit threshold, % at 10 µM. hit rate 0.51% among 310,000. AID 1511, 2009;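 active = activation above the mean of controls blocked by dofetilide plus 5 SD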;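 also: thallium influx through hERG after potassium depolarization seen as dye fluorescence rise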
KCNK9 block conf: KCNK9 potassium channel inhibitors, confirmation, HEK293 cells, thallium flux, duplicate | AID 492992, 2010 | FluxOR thallium flux fluorescence | inhibition, % at 10 µM | hit rate 43% among 4,900 | shares compounds with KCNK9 inh;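 active = thallium signal inhibited by more than 5 SD of the compound-free buffer control wells, on both duplicate plates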;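 also: 0% = assay buffer control wells without compound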
Kir2-1 spec: mouse Kir2.1 channel inhibition, confirmation, selectivity assay for KCNK9 modulator project, cell-based, HEK293, thallium flux | shares compounds with KCNK9 inh | AID 492993, 2010 | inhibition, % at 10 µM | Kir2.1 cells, FluxOR thallium flux fluorescence | hit rate 4% among 4,900;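 active = thallium signal drop more than 5 SD beyond the mean of the no-compound control wells, seen in both duplicate plates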;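 also: signal is fluorescence rise after thallium addition divided by baseline fluorescence; plate controls were assay buffer only for no effect and full block by chlorpromazine control for full effect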
KCNK9 uninduced: thallium flux in non-induced HEK293 cells, confirmation, counter-screen for KCNK9 inhibitor project, cell-based, second counter screen, non-induced KCNK9-HEK293; AID 492997, 2010; shares compounds with KCNK9 inh; inhibition, % at 10 µM; FluxOR thallium flux; hit rate 40% among 4,900;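 active = thallium signal drop beyond 5 SD of the untreated control mean, on both duplicate plates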;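 also: plate controls were buffer only IC0 wells for no effect and SID17386958 at its maximal inhibitory level for full effect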
Starred values were filed as active, the others as inactive; i = inactive; . = no result given. In the library only some 3.1% were active in any assay of this set; here they are far more common.

SMILES	KCNK3 inh	KCNQ1 pot	KCNK9 inh	KCNQ1 block	hERG rescue	KCNK9 block conf	Kir2-1 spec	KCNK9 uninduced
N#CC1(NC(=O)COc2ccccc2[N+](=O)[O-])CCCCC1	i	i	i	i	-7	.	.	.
CCOc1ccc(CN(C)Cc2cc(=O)oc3c(C)c(C)ccc23)cc1OC	i	.	.	.	.	.	.	.
Nc1c(C(=O)c2ccccc2)sc(Nc2ccccc2)c1S(=O)(=O)c1ccccc1	i	i	i	i	-15	i	i	i
Cc1cc(-c2ccccc2)nc(N/N=C/c2ccc(O)cc2O)n1	i	i	-15*	i	-17	75%*	i	33%*
O=C(COC(=O)c1cccc(C(F)(F)F)c1)NC(=O)NC1CCCC1	i	.	.	.	.	.	.	.
CCCCCCCCCCCCCCC(O)C[N+](C)(CCO)CCO (stereo unspecified)	i	.	.	.	.	.	.	.
Cc1[nH]c2ccccc2c1C(=O)CN1CC(C)OC(C)C1 (stereo unspecified)	.	i	i	i	-17	.	.	.
OCC1OC(n2cnc3c(SCc4ccccc4)nc(F)nc32)C(O)C1O (stereo unspecified)	i	.	.	.	.	.	.	.
COC(=O)c1cc(S(=O)(=O)NCCN2CCN(c3ccccc3F)CC2)c[nH]1	i	i	i	i	-8	.	.	.
CCCCC(c1nnnn1Cc1ccco1)N1CCN(c2nc3ccccc3s2)CC1 (stereo unspecified)	i	i	-16*	i	-10	48%*	i	33%*
COCCNC(=O)CN(C(=O)c1ccc(N2CCCC2)nc1)c1ccc(F)c(Cl)c1	i	i	i	i	-7	.	.	.
O=C(COC(=O)c1c2c(nc3ccccc13)CCN(Cc1ccccc1)C2)Nc1c(F)cccc1F	i	i	-8.3*	i	-7	i	i	i
Cc1ccc(C2Nc3ccccc3-c3nc4ccccc4n32)o1 (stereo unspecified)	i	i	i	i	-11	.	.	.
CC1(C)CC(=O)c2c(O)cc(OCc3ccc(Br)cc3)cc2O1	i	i	-8.4*	i	-12	73%*	i	42%*
CCOC(=O)c1cc(C(=O)OCC)c2cc(Br)ccc2n1	i	i	i	i	-11	.	.	.
COc1ccc(N2CC(C)Cn3c2nc2c3c(=O)n(Cc3ccc(C)cc3)c(=O)n2C)c(OC)c1 (stereo unspecified)	i	i	i	i	-15	i	i	i
CCCCn1c(SCC(=O)c2ccc(O)c(O)c2)nc2ccsc2c1=O	i	i	-16*	i	-20	40%*	i	i
Cn1nc(C(=O)OCC(=O)Nc2ccc3ccccc3c2)c2ccccc2c1=O	i	i	i	i	-16	.	.	.
CCOc1ccccc1C(=O)Nc1ccccc1-c1ccccc1	i	i	-8.8*	i	-20	72%*	38%*	25%*
CC(C)(C)C1CCC(C(=O)Nc2ccc(N3CCOCC3)cc2N2CCOCC2)CC1 (stereo unspecified)	i	.	.	.	.	.	.	.
COc1cc(-c2c(-c3ccc4c(c3)OCO4)noc2-c2ccsc2)ccc1F	i	i	-11*	i	-21	56%*	i	36%*
COCCn1c(SCc2nnc(-c3ccccc3)o2)nc2sc3c(c2c1=O)CCC3	i	i	-11*	i	-23	37%*	i	32%*
CCOC(=O)c1c(S(=O)(=O)NCC(=O)N2CCN(c3ccc(F)cc3)CC2)c(C)n(C)c1C	i	i	i	i	-8	.	.	.
CCC(=O)Nc1ccc(N2CCN(C(=O)c3ccco3)CC2)c(Cl)c1	i	i	i	i	-5	.	.	.
O/N=C/Cc1[nH]c2ccccc2c1-c1ccccc1	i	i	-9.1*	i	-6	47%*	i	i
SMILES	KCNK3 inh	KCNQ1 pot	KCNK9 inh	KCNQ1 block	hERG rescue	KCNK9 block conf	Kir2-1 spec	KCNK9 uninduced
O=C(OCC(=O)N1CCc2ccccc21)c1c2c(nc3ccccc13)CCCC2	i	i	-13*	i	-5	53%*	i	i
O=C1C=C(c2ccc(CO)cc2)C[C@@H](c2ccc3c(c2)OCO3)C1	i	.	.	.	.	.	.	.
CCCN(CCC)C(=O)CC(c1ccccc1)c1ccc(C)cc1O (stereo unspecified)	i	i	i	i	-17	.	.	.
COc1cccc(-c2cc(C(=O)Nc3ccccc3)c3ccccc3n2)c1	i	i	i	i	-10	.	.	.
CCC(C)(C)C1CCc2c(sc(NC(=O)c3ccccc3C(=O)O)c2C#N)C1 (stereo unspecified)	i	9*	i	i	15*	i	i	i
O=C(C[n+]1cc(-c2ccccc2)n2c1CCCCC2)c1ccc(Cl)cc1	i	i	i	i	-9	.	.	.
O=C(c1cc2sccc2n1Cc1ccc(F)cc1)N1CCCc2ccccc21	i	i	-10*	i	-8	51%*	i	37%*
COc1cccc(C(=O)C2CCCN(C/C=C/c3ccccc3OC)C2)c1 (stereo unspecified)	i	i	i	i	-33	i	i	i
OCCN1CCN(c2nc(NCc3ccco3)c3ccccc3n2)CC1	i	i	i	i	-11	.	.	.
COc1cccc(C=NN2CCCCCC2)c1OC	i	.	.	.	.	.	.	.
